Test results as given in PubChem BioAssay AID492981 (Johns Hopkins Ion Channel Center, 2010).
Results filed as inconclusive are left out. Active and inactive are the calls of the source.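 How the source made its calls: active means compound whose replicate-averaged normalized fluorescence ratio fell more than 5 SD below the agonist-stimulated control mean; inactive means the rest, inconclusive results apart.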

biological target: Short transient receptor potential channel 6 (Mus musculus) (UniProt Q61143); test: mouse TRPC6 channel blockers, analog testing – HEK293 cells, membrane potential dye, single concentration, selectivity assay for selective TRPC4 inhibitor project, SAR follow-up (AID 492981); conditions: membrane potential dye fluorescence, at 10 µM, stronger effect = higher value
Procedure, shortened: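 Test system: HEK293 cells expressing mouse TRPC6 channel; also added: ECmax acetylcholine; times: dye loading 45 min at room temperature, compound preincubation 110 s; signal: kinetic fluorescence reading of membrane potential dye; read-out: integrated fluorescence ratio inhibition versus positive controls; repeats: at least duplicate wells per compound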

Short transient receptor potential channel 6 (Mus musculus), sequence (Q61143 whole entry, looked up): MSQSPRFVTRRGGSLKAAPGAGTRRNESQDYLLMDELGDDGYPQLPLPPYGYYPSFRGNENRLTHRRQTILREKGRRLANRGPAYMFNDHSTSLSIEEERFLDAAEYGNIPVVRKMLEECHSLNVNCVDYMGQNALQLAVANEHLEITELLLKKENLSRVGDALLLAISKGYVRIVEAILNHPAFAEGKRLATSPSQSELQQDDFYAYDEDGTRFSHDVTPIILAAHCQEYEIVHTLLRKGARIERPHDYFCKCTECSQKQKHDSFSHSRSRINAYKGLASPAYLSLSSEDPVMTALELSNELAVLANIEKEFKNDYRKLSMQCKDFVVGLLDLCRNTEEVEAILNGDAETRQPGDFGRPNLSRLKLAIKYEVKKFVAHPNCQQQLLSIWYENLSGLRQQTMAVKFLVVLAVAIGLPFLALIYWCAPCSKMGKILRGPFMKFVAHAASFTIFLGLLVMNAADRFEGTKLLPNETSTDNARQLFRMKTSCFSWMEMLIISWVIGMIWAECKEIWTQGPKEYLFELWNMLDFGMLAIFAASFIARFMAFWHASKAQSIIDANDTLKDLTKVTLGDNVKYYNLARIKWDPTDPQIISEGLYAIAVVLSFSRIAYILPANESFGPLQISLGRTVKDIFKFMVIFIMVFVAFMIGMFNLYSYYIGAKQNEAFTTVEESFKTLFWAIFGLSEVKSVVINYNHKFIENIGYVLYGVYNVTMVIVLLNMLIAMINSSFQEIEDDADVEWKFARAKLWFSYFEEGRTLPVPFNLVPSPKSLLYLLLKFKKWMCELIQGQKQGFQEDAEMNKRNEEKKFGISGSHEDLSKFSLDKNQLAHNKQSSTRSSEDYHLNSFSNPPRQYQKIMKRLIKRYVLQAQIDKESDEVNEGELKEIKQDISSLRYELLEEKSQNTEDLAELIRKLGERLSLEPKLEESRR

Row | Compound | inhibition
1 | COc1ccccc1N1CCN(c2cc(C)c3ccccc3n2)CC1 | 11.7% (inactive)
2 | Cc1cc(N2CCC(N3CCOCC3)CC2)nc2ccccc12 | 44.8%
3 | Cc1cc(N2CCN(c3ccncc3)CC2)nc2ccccc12 | 61.2%
4 | Cc1cc(N2CCC(C)CC2)nc2ccccc12 | 13.6% (inactive)
5 | Cc1cc(N2CCCC(O)C2)nc2ccccc12 (stereo not drawn) | 26.7%
6 | COCCN(C)c1cc(C)c2ccccc2n1 | 22.2% (inactive)
7 | Cc1cc(N2CCN(C)CC2)nc2ccccc12 | 2.9% (inactive)
8 | Cc1cc(N2CCN(CC3CCCO3)CC2)nc2ccccc12 (stereo not drawn) | 14.3% (inactive)
9 | Cc1cc(N2CCOCC2)nc2ccccc12 | 2.35% (inactive)
10 | COc1ccc(N2CCN(c3cc(C)c4ccccc4n3)CC2)cc1 | 15.5% (inactive)
11 | Cc1cc(N(C)CCN(C)C)nc2ccccc12 | 18.1% (inactive)
12 | Cc1cc(N2CCNCC2)nc2ccccc12 | 37.2%
13 | Cc1cc(N2CC(C)CC(C)C2)nc2ccccc12 (stereo not drawn) | 16.4% (inactive)
14 | Cc1cc(N2CCOc3ccccc32)nc2ccccc12 | 13.7% (inactive)
15 | Cc1cc(N2CCC[C@@H]2C)nc2ccccc12 | 47.6%
16 | CCN(CC)c1cc(C)c2ccccc2n1 | 9.79% (inactive)
17 | Cc1cc(N2CCN(c3ccccc3C#N)CC2)nc2ccccc12 | 0.71% (inactive)

Other lines, results leading:

Row | inhibition | Compound
18 | 6.28% (inactive) | Cc1cc(N2CCN(c3ncccn3)CC2)nc2ccccc12
19 | -9.81% (inactive) | Cc1ccnc(N2CCCCC2)n1
20 | 37.5% (inactive) | Cc1ccc2nc(N3CCCCC3)cc(C)c2c1
21 | 19.4% (inactive) | c1ccc(-c2cc(N3CCCCC3)nc3ccccc23)cc1
22 | 2.24% (inactive) | c1ccc(-c2cc(N3CCCC3)nc3ccccc23)cc1
23 | -27.6% (inactive) | Cc1ccnc(N2CCCC2)c1
24 | 3.78% (inactive) | Cc1cc(N2CCCCC2)nc2ccc(F)cc12
25 | -2.93% (inactive) | Cc1ccnc(N2CCCCC2)c1
26 | 11.5% (inactive) | FC(F)(F)c1cc(N2CCCC2)nc2ccccc12
27 | 33.9% (inactive) | Cc1cc(N2CCCC2)nc2c(C)cccc12
28 | -6.71% (inactive) | Cc1ccnc(N2CCCC2)n1
29 | 13.6% (inactive) | CCc1ccc2nc(N3CCCCC3)cc(C)c2c1
30 | -6.62% (inactive) | FC(F)(F)c1cc(N2CCCCC2)nc2ccccc12
31 | 42.7% | Cc1cc(N2CCCCC2)nc2ccccc12
32 | 57.9% | Cc1cc(N2CCCC2)nc2ccccc12
33 | 3.23% (inactive) | Cc1cc(N2CCCCC2)nc2c(C)cccc12
